The test system of series [1] is Cynomolgus monkey. Nature of the series: Ex vivo inhibition of haTRAP-induced platelet aggregation in cynomolgus monkey at 3 mg/kg, po after 6 hrs. The class given is functional. The settings on record: Macaca fascicularis. The gist of the method: (§1)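 Conscious, chaired cynomolgus monkeys dosed orally at 3 mg/kg in 20% PEG-HPBCD; blood drawn at 1 h intervals to 6 h, then at 24 h; haTRAP added ex vivo as agonist; aggregation read in a whole blood aggregometer, reported as percent reduction.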

Series [2] has as its system Cynomolgus monkey. Nature of the series: Ex vivo inhibition of haTRAP-induced platelet aggregation in cynomolgus monkey at 3 mg/kg, po 24 hrs. Type of series: functional. The settings on record: Macaca fascicularis. The gist of the method:
as §1

The nature of series [3]: Cmax in po dosed cynomolgus monkey. The settings on record: in vivo. The class given is ADME, organism-based, Macaca fascicularis. The arrangement: route oral.
For series [4], the species on record is Mus musculus. Briefly: Effect on liver weight in mouse. Type of series: functional, organism-based. The gist of the method: (§2)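 Mouse P450 enzyme induction model run for 8 days at doses up to 100 mg/kg; end points were liver weight, liver-to-body weight ratio and spectral CYP450.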
The nature of series [5]: Tmax in cynomolgus monkey. Type of series: ADME, organism-based, Macaca fascicularis. The settings on record: in vivo.
For series [6], the target named is T1, Proteinase-activated receptor 1 (Homo sapiens, UniProt P25116).
T1 sequence (P25116 whole entry): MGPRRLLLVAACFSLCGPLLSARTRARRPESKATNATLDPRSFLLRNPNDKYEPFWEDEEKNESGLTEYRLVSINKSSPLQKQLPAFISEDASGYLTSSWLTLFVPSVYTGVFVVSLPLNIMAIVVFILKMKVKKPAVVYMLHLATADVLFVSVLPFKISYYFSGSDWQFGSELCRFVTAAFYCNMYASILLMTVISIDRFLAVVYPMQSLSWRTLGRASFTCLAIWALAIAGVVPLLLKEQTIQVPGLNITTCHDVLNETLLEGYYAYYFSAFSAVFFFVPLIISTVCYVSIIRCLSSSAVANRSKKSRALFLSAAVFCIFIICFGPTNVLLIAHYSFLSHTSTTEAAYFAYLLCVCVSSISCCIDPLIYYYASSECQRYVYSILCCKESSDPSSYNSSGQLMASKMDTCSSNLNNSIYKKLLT
Nature of the series: Displacement of [3H]haTRAP from PAR1 in human platelet membrane. The class given is cell membranes. The procedure, abridged: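 Membranes from human platelets as the PAR-1 source, with tritiated high-affinity thrombin receptor activating peptide ([3H]haTRAP) as radioligand; IC50 reported ± SEM, n = 2.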

A short description of series [7]: AUC (0 to 6 hrs) in rat at 10 mg/kg, po. The class given is ADME, organism-based. The settings on record: plasma. Also noted: time < 6 hr, dose 10 mg/kg, route oral. The procedure, abridged: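 Rats given a single 10 mg/kg oral dose in 0.4% methylcellulose; plasma levels followed for 6 h and exposure reported as AUC from 0 to 6 h in ng·hr/mL.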
A short description of series [8]: Bioavailability in cynomolgus monkey at 3 mg/kg, po. The class given is ADME, organism-based, Macaca fascicularis. The settings on record: in vivo.
A short description of series [9]: Half life in iv dosed cynomolgus monkey. The settings on record: in vivo. The class given is ADME, organism-based, Macaca fascicularis.
The species entered for series [10] is Mus musculus. Briefly: Effect on liver to body weight ratio in mouse. The class given is functional, organism-based. The gist of the method: as §2

A word on the inhibition in vivo: it is the percentage by which the read-out fell short of the control. By Cmax is commonly meant the maximum level reached in the sampled fluid or tissue. As a reminder, the Tmax is the time at which the peak concentration occurs. The IC50 is the concentration needed to halve the response being measured. What is called Ki is the equilibrium dissociation constant of an inhibitor or competing ligand from its target. As usually defined, the AUC(0-t) is exposure summed from dosing to a finite time, without extrapolation to infinity. The bioavailability is the share of a dose that reaches the circulation, judged against a reference dose that is usually intravenous. As usually defined, the half-life is the time in which the quantity being followed falls by half.

Calls of active or inactive are those of the source. No cut-off for these calls is given here.

Take `CCOC(=O)N1CC[C@@H]2[C@H](C[C@H]3C(=O)O[C@H](C)[C@H]3[C@H]2/C=C/c2ccc(-c3cccc(F)c3)cn2)C1`: the inhibition in vivo at 3 mg/kg is 100% in [1] and 70% in series [2]. The compound also yielded a peak concentration (Cmax) in [3] of 990 nM. For the same compound, the result in series [4] and in [10] was inactive. For the same compound, in series [5], the Tmax turned out to be 0.7 h. Also, the IC50 in series [6] was found to be 10.5 nM. Besides, in series [6], the Ki worked out at 4.5 nM. This compound also displayed an AUC(0-t) at 6 h in series [7] of 2220 ng·h/mL. Moreover, the bioavailability in [8] was 62%. Moreover, in series [9], the half-life was 6.2 h.

The record behind these values is ChEMBL document CHEMBL1148816, “Heterotricyclic himbacine analogs as potent, orally active thrombin receptor (protease activated receptor-1) antagonists” (J Med Chem, 2007).
